High-throughput results (PubChem BioAssay)
Only some compounds are listed: those with a hit (about 2.5% of all), similar ones and a draw of the others.
rCAG RNA binder: r(CAG) repeat RNA binding | TO-PRO-1 dye displacement fluorescence | inhibition, % at 3 µM | 370,000 compounds, 1.3% hits | AID 651821;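 active = inhibition above the plate cutoff, the mean of all test compounds on that plate plus 3 SD, cut at about 35% in these data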;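 note: 0% = DMSO alone and 100% = 100 µM mitoxantrone as full dye displacement; higher means more dye released from RNA so lower well fluorescence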
TCR-CD3 inh: blocks the human TCR-CD3 interaction; inhibition, % at 9.4 µM; 360,000 compounds, 0.37% hits; TAMRA-labeled TCR probe fluorescence, biochemical; in the data active = inhibition above about 19%;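 note: recombinant mutant TCR 2C K166C tagged with TAMRA read by polarization; 0% = receptor in buffer alone and 100% = receptor with positive control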
SIAE inh: blocks human sialic acid acetylesterase. inhibition, % at 9.66 µM. 370,000 compounds, 0.69% hits. SIAE FP-Rh probe binding, fluorescence polarization;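 active = inhibition above a cutoff: mean of compounds within the control limits plus 3 SD of those, cut at about 17% in these data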;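 note: 0% = plate median of compound wells and 100% = probe without SIAE protein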
HTRA1 inhibitor: blocks human HTRA1 serine peptidase. recombinant HTRA1, FP-rhodamine activity-based probe, fluorescence polarization. 340,000 compounds, 0.5% hits. inhibition, % at 5.96 µM. Q92743; in the data active = inhibition above about 36%;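 note: 0% = enzyme with DMSO and 100% = wells lacking enzyme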
Target sequence (Q92743 whole entry, looked up): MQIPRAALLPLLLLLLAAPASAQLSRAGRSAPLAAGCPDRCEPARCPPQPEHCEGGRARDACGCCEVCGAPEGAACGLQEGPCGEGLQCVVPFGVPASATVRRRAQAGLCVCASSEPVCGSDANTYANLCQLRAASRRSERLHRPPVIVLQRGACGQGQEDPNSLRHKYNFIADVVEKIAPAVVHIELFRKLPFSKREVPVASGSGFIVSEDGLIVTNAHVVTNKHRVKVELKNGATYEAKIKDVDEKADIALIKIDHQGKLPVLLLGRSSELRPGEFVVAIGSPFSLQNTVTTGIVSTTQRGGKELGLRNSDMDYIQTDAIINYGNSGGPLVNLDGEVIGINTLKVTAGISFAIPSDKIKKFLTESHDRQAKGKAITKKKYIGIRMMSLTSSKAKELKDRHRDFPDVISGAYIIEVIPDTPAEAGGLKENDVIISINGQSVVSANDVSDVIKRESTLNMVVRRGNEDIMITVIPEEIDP
ABHD4 inh: inhibitors of mouse ABHD4; inhibition, % at 8.92 µM; Q8VD66; 370,000 compounds, 0.54% hits; purified mABHD4, FP-Rh probe fluorescence polarization;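 active = inhibition exceeding the mean over every tested compound plus 3 SD, cut at about 30% in these data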;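 note: 0% = plate median of compound wells and 100% = S159A mutant with DMSO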
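Material: mouse ABHD4 enzyme, wild type; Benchmarks: S159A mutant high control, sample median low control; Buffer or medium: HEPES pH 7.0, NaCl, Pluronic buffer; Signal: fluorescence polarization; Read-out: percent inhibition of probe binding, normalized to plate controls; Timing: pre-incubation 45 min, probe exposure 60 min, at 25 °C; Dosing: 8.92 µM, single dose.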
rCAG bind conf: r(CAG) RNA repeat binding, confirmation. shares compounds with rCAG RNA binder. AID 652065. 4,300 compounds, 70% hits. inhibition, % at 3 µM. TO-PRO-1 dye displacement fluorescence;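 active = inhibition above a per-plate cutoff, the mean inhibition of sample wells plus 3 SD, cut at about 35% in these data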;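 note: loss of TO-PRO-1 fluorescence as compound displaces dye from 1x1 AA loop RNA; 0% = DMSO only wells and 100% = 100 µM mitoxantrone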
dCAG dye counter: DNA CAG dye complex inhibition counter-screen; shares compounds with rCAG RNA binder; d(CAG) DNA oligo TO-PRO-1 dye displacement, fluorescence; inhibition, % at 3 µM; 4,300 compounds, 94% hits; AID 652068;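 active = inhibition above its plate's cutoff, the mean test-well inhibition plus 3 SD, cut at about 4.8% in these data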;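 note: 0% = DNA dye mix with DMSO and 100% = 100 µM mitoxantrone; hits displace the dye from DNA and so lower well fluorescence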
Numbers without * were called inactive; · = no result shown.

SMILES	rCAG RNA binder	TCR-CD3 inh	SIAE inh	HTRA1 inhibitor	ABHD4 inh	rCAG bind conf	dCAG dye counter
CSc1ccc(OC2(C)CCN(Cc3ccc(-c4ccccn4)cc3)C2)cc1 (centres undefined)	0	3	-1	·	-4	·	·
O=S(=O)(Nc1ncccn1)c1ccc(NC(=S)N2CCN(c3cccc(C(F)(F)F)c3)CC2)cc1	50*	4	5	-2	1	59*	16*
Cc1sc(NC(=O)c2sc3nc4c(C)cccc4cc3c2N)c(C#N)c1C	68*	-16	-14	-5	-16	60*	32*
COc1ccc(C(=O)N/N=C/c2ccc(OC)c(COc3ccc(F)cc3)c2)cc1	0	7	-1	-46	-34	·	·
CC1Cc2cc(S(=O)(=O)N3CCC(C(N)=O)CC3)ccc2N1C(=O)C1CC1 (centres undefined)	-1	1	-2	3	1	·	·
CCOC(=O)[C@]12CCC=C1N(Cc1ccccc1)C(=O)[C@H](CC(=O)NCC1CCCCC1)C2	3	-1	10	·	3	·	·
CCCCCCCC(=O)N1c2ccccc2NC(=O)C1CC(=O)Nc1ccc(C(=O)O)cc1 (centres undefined)	30	4	0	-3	-35	·	·
O=c1cc(-c2ccccc2)[nH]n1-c1ccccc1	59*	4	11	1	13	8	3
CCOC(=O)C1CCCN(C(=S)Nc2ccc(S(=O)(=O)N3CCOCC3)cc2)C1 (centres undefined)	5	4	3	3	-1	·	·
COc1ccc(Cn2c(O)cc(=O)[nH]c2=O)cc1	28	2	-2	-10	-2	·	·
CCN(CC)S(=O)(=O)c1cccc(C(=O)NN2Cc3ccccc3C2=N)c1	-2	-5	0	1	3	·	·
CCCCn1c(O)c(/C=C/C=C/C=Nc2ccccc2)sc1=S	40*	-13	-3	-6	4	32	18*
O=C(Cn1cc2c(n1)CCCC2)N1CCOCC1	0	-1	-1	3	-2	·	·
COc1ccccc1-c1cc(NC=O)c2ncc(-c3cccc(C(F)(F)F)c3)n2c1	6	-3	-5	·	1	·	·
CCn1c2ccccc2c2cc(NC(=O)COC(=O)c3ccc(NC(=O)CC#N)cc3)ccc21	47*	-5	8	-8	-25	35*	21*
CCc1cccc(NC(=O)CSc2nnc(Cc3ccc(OC)cc3)c(=O)[nH]2)c1	46*	-6	-5	-6	-3	42*	9.3*
Cc1ccc(NC(=O)CN(C)C(=O)c2cc(-c3ccco3)nc3ccccc23)cc1	35*	2	1	2	-4	14	8.7*
CC(=O)N1C2=CCCC3CCCCC23c2ccccc21 (centres undefined)	-2	3	-2	-12	0	·	·
Nc1nc(N2CCCCC2)nc(N2CCCCC2)n1	1	-4	5	1	3	·	·
C/C(=N\Nc1ccc(Cl)c(C(=O)O)c1)c1ccc2c(c1)OCO2	1	-4	10	4	11	·	·
O=C1CC(NCc2ccc3c(c2)OCO3)C(=O)N1CCc1ccccc1 (centres undefined)	-6	-10	-1	7	2	·	·
O=C(Nc1ccc(O)cc1C(=O)O)c1ccc2c(c1)C(=O)N(Cc1ccco1)C2=O	73*	-6	-42	4	14	86*	50*
CO[C@@H]1[C@@H](OC(N)=O)[C@@H](O)[C@H](Oc2ccc3c(O)c(NC(=O)c4ccc(O)c(CC=C(C)C)c4)c(=O)oc3c2C)OC1(C)C	50*	1	0	·	15	56*	26*
Cc1ccccc1N/N=C/c1sc(=O)n(Cc2cccc(C(=O)O)c2)c1Cl	69*	3	-15	7	11	78*	40*
COc1ccc(-c2cc(C(=O)O)c(C)o2)cc1OC	2	7	6	5	5	·	·
SMILES	rCAG RNA binder	TCR-CD3 inh	SIAE inh	HTRA1 inhibitor	ABHD4 inh	rCAG bind conf	dCAG dye counter
CCOc1ccc(NS(=O)(=O)c2ccc(NS(=O)(=O)c3ccc(SC)cc3)cc2)cc1	49*	-6	-32	-23	-39	55*	18*
COc1ccc(Cc2n[nH]c(=S)n2NC(=O)Nc2ccc(Cl)c(Cl)c2)cc1	63*	-1	-62	-46	-48	37*	15*
COc1cc(/C=C2\SC(=O)N(c3ccccc3Cl)C2=O)cc([N+](=O)[O-])c1O	55*	-8	-2	4	7	58*	18*
O=C(Nc1cccc(C(=O)O)c1)/C(=C/c1ccccc1)NC(=O)c1cccc(Br)c1	19	-6	-11	1	-4	·	·
COc1cc(Nc2nc3ccccc3nc2NS(=O)(=O)c2ccc([N+](=O)[O-])cc2)cc(OC)c1OC	6	-3	13	-1	3	·	·
NS(=O)(=O)c1ccc(N=Nc2c(O)ccc3ccccc23)cc1	21	4	13	11	4	·	·
O=C(/C=C/NNC(=O)c1ccc(Cl)cc1)c1ccccc1	8	12	6	24	1	·	·
O=C(c1ccc(C(F)(F)F)cc1)N1CCC(=O)N(C(CO)Cc2ccccc2)CC1 (centres undefined)	5	-2	8	1	-2	·	·
Nc1c(/C=C2\C=Nc3ccccc32)c(=O)nc2sc(CC(=O)N3CCOCC3)nn12	48*	10	-2	-6	10	31	8.7*
CCOc1ccc(C(=O)/C=C/Nc2ccc(S(=O)(=O)Nc3onc(C)c3C)cc2)cc1	42*	9	-1	-14	6	64*	25*
O=C(O)CC/C(=N\Nc1ccccc1[N+](=O)[O-])c1cccs1	·	·	·	18	·	·	·
O=C(O)C(Cc1ccccc1)N1C(=O)/C(=C/c2ccccc2)SC1=S (centres undefined)	53*	-4	-3	-23	-3	56*	20*
CC(C)c1ccc(/C=C2\SC(N3CCOCC3)=NC2=O)cc1	-2	2	9	2	-9	·	·
O=C(O)c1ccccc1NS(=O)(=O)c1ccc(NN=Cc2cccc(Cl)c2)c([N+](=O)[O-])c1	59*	4	-2	-14	19	90*	68*
Cc1cccc(C)c1NC(=O)CSCC(=O)O	5	1	-1	4	0	·	·
Cn1ccnc1SCC(=O)c1ccc(C#N)cc1	7	4	3	-1	-4	·	·
O=C(COc1ccc(F)cc1Cl)Nc1ccc(S(=O)(=O)Nc2nccs2)cc1	43*	3	-10	-5	-10	40*	13*
O=C(COc1ccccc1C(=O)O)Nc1nc2ccc([N+](=O)[O-])cc2s1	40*	-7	-10	-25	-5	37*	12*
Cc1ccc(-c2[nH]nc(N)c2N=Nc2ccccc2C)cc1	32	-2	12	-2	17	·	·
